Reference: ChEMBL document CHEMBL1781935, “Amberlite-IRA-402 (OH) ion exchange resin mediated synthesis of indolizines, pyrrolo [1,2-a] quinolines and isoquinolines: antibacterial and antifungal evaluation of the products” (2011)
In brackets after ≈: the same amount, converted by molar mass.

Tests used:
Escherichia coli = experiment: Antibacterial activity against Escherichia coli ATCC 25938; format: functional
Method in brief: (§1)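 MIC by broth and agar dilution. Broth: 0.1 ml suspension (2 × 10^6 cfu/ml) in Mueller-Hinton broth with test drug at 1–1000 µg/ml, 37 °C overnight. Agar: serial drug dilutions in Mueller-Hinton agar, spot-inoculated with 2 × 10^6 cfu/spot, 37 °C for 24 h. MIC was the lowest concentration with no visible growth. Antibiotic controls were included.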

Klebsiella pneumoniae = experiment: Antibacterial activity against Klebsiella pneumoniae isolate J/1/4; format: functional; method in brief: as §1
Staphylococcus aureus = experiment: Antibacterial activity against Staphylococcus aureus ATCC 25923; format: functional; method in brief: as §1
Pseudomonas aeruginosa = experiment: Antibacterial activity against Pseudomonas aeruginosa ATCC 27853; format: functional; method in brief: as §1
Vibrio cholerae = experiment: Antibacterial activity against Vibrio cholerae isolate 7201; format: functional
Bacillus subtilis = experiment: Antibacterial activity against Bacillus subtilis UC564; format: functional; method in brief: as §1
Shigella dysenteriae = experiment: Antibacterial activity against Shigella dysenteriae isolate 3; format: functional
Enterococcus faecalis = experiment: Antibacterial activity against Streptococcus faecalis isolate 29212; format: functional; method in brief: as §1
Shigella flexneri = experiment: Antibacterial activity against Shigella flexneri DN13; format: functional; method in brief: as §1
Salmonella typhi = experiment: Antibacterial activity against Salmonella typhi DIRW; format: functional, Salmonella enterica subsp. enterica serovar Typhi
Vibrio parahaemolyticus = experiment: Antibacterial activity against Vibrio parahaemolyticus isolate 72016; format: functional; method in brief: as §1
Micrococcus luteus = experiment: Antibacterial activity against Micrococcus luteus AGD1; format: functional; method in brief: as §1
Salmonella typhimurium = experiment: Antibacterial activity against Salmonella Typhimurium isolate 11; format: functional, Salmonella enterica subsp. enterica serovar Typhimurium; method in brief: as §1

Row | Molecule | MIC (Escherichia coli) [µg/mL] | MIC (Klebsiella pneumoniae) [µg/mL] | MIC (Staphylococcus aureus) [µg/mL] | MIC (Pseudomonas aeruginosa) [µg/mL] | MIC (Vibrio cholerae) [µg/mL] | MIC (Bacillus subtilis) [µg/mL] | MIC (Shigella dysenteriae) [µg/mL] | MIC (Enterococcus faecalis) [µg/mL] | MIC (Shigella flexneri) [µg/mL] | MIC (Salmonella typhi; Salmonella enterica) [µg/mL] | MIC (Vibrio parahaemolyticus) [µg/mL] | MIC (Micrococcus luteus) [µg/mL] | MIC (Salmonella typhimurium; Salmonella enterica) [µg/mL] | MIC (Salmonella typhi; Salmonella enterica subsp. enterica serovar Typhi) [µg/mL] | MIC (Salmonella typhimurium; Salmonella enterica subsp. enterica serovar Typhimurium) [µg/mL]
1 | COC(=O)c1cc2ccccn2c1C(=O)c1ccccc1 | > 500 | > 500 | > 500 | > 500 | > 500 | > 500 | > 500 | > 500 | > 500 | > 500 | > 500 | > 500 | > 500 | – | –
2 | COC(=O)c1cc2ccc3ccccc3n2c1C(=O)c1ccccc1 | > 500 | > 500 | > 500 | > 500 | > 500 | > 500 | > 500 | > 500 | > 500 | > 500 | > 500 | > 500 | > 500 | – | –
3 | CCOC(=O)c1cc2ccc3ccccc3n2c1C(=O)c1ccccc1 | > 500 | > 500 | > 500 | > 500 | > 500 | > 500 | > 500 | > 500 | > 500 | > 500 | > 500 | > 500 | > 500 | – | –
4 | COC(=O)c1cc(C(=O)c2ccccc2)n2ccc3ccccc3c12 | 500 (≈ 1520 µM) | 256 (≈ 777 µM) | 128 (≈ 389 µM) | 128 (≈ 389 µM) | 256 (≈ 777 µM) | 256 (≈ 777 µM) | 256 (≈ 777 µM) | 256 (≈ 777 µM) | 128 (≈ 389 µM) | 256 (≈ 777 µM) | 256 (≈ 777 µM) | > 500 | 500 (≈ 1520 µM) | – | –
5 | COC(=O)c1c(C(=O)OC)c2ccccn2c1C(=O)c1ccccc1 | > 500 | > 500 | > 500 | 500 (≈ 1480 µM) | > 500 | > 500 | > 500 | > 500 | > 500 | > 500 | > 500 | > 500 | > 500 | – | –
6 | COC(=O)c1c(C(=O)OC)c2c3ccccc3ccn2c1C(=O)c1ccccc1 | 256 (≈ 661 µM) | 500 (≈ 1290 µM) | 256 (≈ 661 µM) | 500 (≈ 1290 µM) | 500 (≈ 1290 µM) | > 500 | > 500 | > 500 | > 500 | > 500 | 256 (≈ 661 µM) | > 500 | 256 (≈ 661 µM) | – | –
7 | GENTAMICIN | 0.25 | 2 | 1 | 2 | 0.5 | 4 | 1 | 0.5 | 1 | – | 1 | 8 | – | 1 | 1
8 | CCOC(=O)c1c(C(=O)OCC)c2c3ccccc3ccn2c1C(=O)c1ccccc1 | 128 (≈ 308 µM) | 128 (≈ 308 µM) | 500 (≈ 1200 µM) | 500 (≈ 1200 µM) | 500 (≈ 1200 µM) | 256 (≈ 616 µM) | > 500 | > 500 | 256 (≈ 616 µM) | 128 (≈ 308 µM) | 128 (≈ 308 µM) | > 500 | > 500 | – | –
9 | CCOC(=O)c1c(C(=O)OCC)c2ccccn2c1C(=O)c1ccccc1 | > 500 | > 500 | > 500 | > 500 | > 500 | > 500 | > 500 | > 500 | > 500 | > 500 | > 500 | > 500 | > 500 | – | –
10 | CCOC(=O)c1cc2ccccn2c1C(=O)c1ccccc1 | > 500 | > 500 | > 500 | > 500 | > 500 | > 500 | > 500 | > 500 | > 500 | > 500 | > 500 | > 500 | > 500 | – | –
